IL1B NFkB inh = blocks IL-1B driven NFkB nuclear translocation in HUVEC cells | inhibition, % at 2 µM | HUVEC IL-1B NFkB p65 nuclear translocation imaging | 0.43% of 94,000 active | AID 796;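 active means inhibition above about 30% together with a positive call from visual inspection of the well image, limit read from the data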;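 further: nuclear over cytoplasmic p65 intensity ratio measured by imaging; 0% = IL-1B stimulated DMSO wells and 100% = unstimulated DMSO wells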
Rev-RRE block = HIV Rev-RRE protein-RNA interaction inhibition; 0.79% of 97,000 active; inhibition, % at 8 µM; AID 704; P05866; Rev peptide-RRE RNA binding, FRET;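 active means inhibition above the screen-wide mean plus 3 SD, cut at about 35% in these data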;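 further: 0% = median DMSO wells and 100% = median Neomycin B control wells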
Target sequence (P05866 whole entry, looked up): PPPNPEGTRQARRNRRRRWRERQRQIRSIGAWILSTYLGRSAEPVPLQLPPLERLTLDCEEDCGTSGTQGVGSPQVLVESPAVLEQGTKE
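Test system – labelled RRE RNA duplex and labelled Rev peptide · Signal – fluorescein-to-Cy5 FRET, 480 nm excitation · Evaluation – % inhibition of FRET ratio versus controls · Benchmarks – DMSO low control, neomycin B high control · Incubation – 5 min RNA-compound premix plus 15 min binding step, 25 °C · Medium – HEPES pH 7.5 salt buffer with EDTA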
HUVEC tox IL1B = HUVEC cytotoxicity counter-screen, IL-1B stimulated; HUVEC cell count loss, Hoechst imaging; cell count reduction, % at 2 µM; 0.41% of 94,000 active; AID 845;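 active means cell count reduction more than 3 SD above the screen-wide mean, cut at about 70% in these data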;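 further: normalized per plate to untreated control cells as the no-loss baseline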
FAK inh = FAK (human) kinase inhibition | Q05397 | biochemical FAK kinase activity assay | inhibition, %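 (tested at 7 µM)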 | 0.84% of 97,000 active;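 further: 0% = DMSO and 100% = reference compound high control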
NFkB transloc pot = enhances IL-1B driven NFkB nuclear translocation | HUVEC IL-1B NFkB p65 nuclear translocation imaging | activation, % at 2 µM | 0.3% of 94,000 active;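 active means activation above 40%, about the mean plus 3 SD, also judged a hit on visual image review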;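 further: percent activation is computed from the nuclear over cytoplasmic p65 intensity ratio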
Measles CPE = protection of cells from measles virus; Measles virus-infected cells, CPE protection, absorbance; protection (pct of control), % at 4 µM; 1.5% of 140,000 active; AID 841; in the data active means protection mostly above about 24%, no sharp cut-off; inactive means mostly below about 26%
FAK inh conf = confirmation of human focal adhesion kinase (FAK) inhibitors | shares compounds with FAK inh | FAK kinase biochemical inhibition assay | inhibition, % at 7 µM | 28% of 750 active | AID 794
An asterisk follows results filed as active; / = no result shown. Hits are enriched below; roughly 3.3% of the tested compounds scored in any of these assays. Unless noted, no stated cut-off is given here; in the data, active means inhibition above about 19%; inactive means the rest.

SMILES	IL1B NFkB inh	Rev-RRE block	HUVEC tox IL1B	FAK inh	NFkB transloc pot	Measles CPE	FAK inh conf
COc1ccc(S(=O)(=O)NC(CC(=O)N2CCC3(CC2)OCCO3)C(C)C)cc1 (centres undefined)	-30.4	5.4	-6.7	1.3	30.4	3.0	/
COCCNC(=O)c1c(N)n(CCC(C)C)c2nc3ccccc3nc12	8.9	16.0	5.2	26.1*	-8.9	33.1	2.2
CC[N+](C)(CC)CCCOC(=O)C(O)(c1ccccc1)C1CCCCC1 (centres undefined)	-5.6	-4.7	-3.4	3.3	5.6	32.4*	/
C=CCN(CC=C)Cc1c[nH]c2ccccc12	-6.6	8.4	-6.3	4.7	6.6	5.6	/
COc1ccc(Cn2c(N)c(C(=O)NCc3ccco3)c3nc4ccccc4nc32)cc1OC	6.1	31.4	-7.2	33.7*	-6.1	4.7	0.5
CCOC(C(=O)OCCC[N+](C)(CC)CC)(c1ccccc1)c1ccccc1	-4.3	-6.8	-31.6	-1.3	4.3	10.7	/
CCOP(=S)(OCC)SCC(=O)NC(C(=O)O)C(C)C (centres undefined)	-15.2	2.2	-2.7	-0.7	15.2	28.6	/
CCCCNC(=O)c1c(N)n(CCCOC)c2nc3ccccc3nc12	/	/	/	/	/	5.5	/
COc1ccc(P2(=O)Nc3ccccc3N2)cc1	-18.0	61.0*	-6.7	39.8*	18.0	2.5	14.2
O=C(NCc1ccc(C(=O)N2CCC3(CC2)OCCO3)cc1)c1cccc(Br)c1	1.5	1.1	-23.5	-3.4	-1.5	26.1*	/
CC(C)CNC(=O)c1c(N)n(Cc2ccc3c(c2)OCO3)c2nc3ccccc3nc12	-1.9	19.5	5.1	31.0*	1.9	3.2	-0.1
CC(C)CCn1c(N)c(C(=O)NCc2cccs2)c2nc3ccccc3nc21	-4.5	8.2	3.7	23.4*	4.5	5.4	-2.6
COc1ccc2c(c1)c(C(=O)O)c(C)n2CC(C)C	-9.7	7.2	-3.8	9.8	9.7	6.2	/
CCn1c(O)c(C(c2ccccn2)c2c(O)n(CC)c(=S)[nH]c2=O)c(=O)[nH]c1=S	-7.8	1.3	-7.4	1.4	7.8	3.4	/
CN(C(=O)Oc1ccc(Cl)c2cccnc12)c1ccccc1	/	/	/	/	/	30.9*	/
O=C1C(=O)c2ccccc2-c2ccccc21	-32.1	6.9	25.3	59.4*	32.1	-0.1	58.9*
Cc1cc(NC(=O)COC(=O)c2c(C)nn(Cc3ccccc3)c2C)no1	1.3	8.2	-6.3	0.1	-1.3	10.8	/
Cc1nn(Cc2ccccc2)c(C)c1C(=O)OCC(=O)Nc1ccccc1SCC#N	-17.8	60.7*	-8.5	0.9	17.8	2.5	/
COc1ccc(NP(=O)(Nc2ccc(OC)cc2)Oc2ccccc2)cc1	/	/	/	/	/	6.3	/
O/N=C/c1c[nH]c2ccccc12	-7.8	1.2	1.6	37.9*	7.8	9.2	11.3
CCCCCCCC(=O)NC(Oc1ccccc1[N+](=O)[O-])C(Cl)(Cl)Cl (centres undefined)	-7.1	8.6	15.2	-0.6	7.1	6.5	/
CCN(CC)CCOC(=O)c1ccc(N=Cc2c(O)[nH]c(=O)[nH]c2=O)cc1	6.3	24.5	13.0	-2.3	-6.3	60.1*	/
Cc1cc(C)n(CCOC(=O)C2C(C=C(Cl)Cl)C2(C)C)n1 (centres undefined)	10.9	1.8	-30.5	-0.5	-10.9	12.3	/
O=C(NC(=C(Cl)Cl)P(=O)(c1ccccc1)c1ccccc1)c1ccccc1	/	/	/	/	/	8.3	/
CC/C(=N\N1CCCCCC1)c1c(O)n(-c2ccc(C)cc2)c(=O)[nH]c1=O	/	/	/	/	/	20.8	/
SMILES	IL1B NFkB inh	Rev-RRE block	HUVEC tox IL1B	FAK inh	NFkB transloc pot	Measles CPE	FAK inh conf
Nc1c(C(=O)NC2CCCC2)c2nc3ccccc3nc2n1CC1CCCO1 (centres undefined)	-2.7	7.3	-7.3	35.5*	2.7	6.7	-0.3
CC[n+]1c(SC)ccc2cc(OC)ccc21	/	/	/	/	/	13.2	/
CCCCn1c(C)c(C(=O)O)c2cc(OC)ccc21	-3.8	9.0	-37.5	31.8*	3.8	17.7	10.9
COc1cc(OC)cc(-n2nc(C(=O)N3CCC4(CC3)OCCO4)c3ccccc3c2=O)c1	/	/	/	/	/	51.9*	/
C[C@@H]1C(=O)O[C@@H]2[C@H](O)C34[C@@H]5OC(=O)C3(O[C@H]3OC(=O)[C@H](O)C34[C@H](C(C)(C)C)[C@H]5O)[C@@]12O (some centres undefined)	/	/	/	/	/	20.4*	/
COC(=O)C1CN(C#N)N(c2ccc(Cl)cc2)C12c1ccccc1-c1ccccc12 (centres undefined)	64.6*	6.6	20.6	1.3	-64.6	1.3	/

Bioassay records (PubChem)
